ChEMBL document CHEMBL1143425, “Paradoxical growth effect of caspofungin observed on biofilms and planktonic cells of five different Candida species” (2007)
In brackets after ≈: the same amount, converted by molar mass. Activity calls are given as the source filed them.

Key:
Candida orthopsilosis [1] = test: Antimicrobial activity against Candida orthopsilosis BR-A34 grown as biofilm after 48 hrs by XTT reduction assay; type: functional; conditions: Lodderomyces orthopsilosis
How it was run: (§1)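 Isolates were grown on Sabouraud agar (30°C, 24 h), then overnight in RPMI 1640 with MOPS, pH 7.0, at 35°C with shaking. Cells were washed and set to ~1 × 10^7 cells/ml, attached 1.5 h at 37°C, and grown 24 h. Biofilms were then exposed to caspofungin in 10 twofold dilutions (2–1,024 μg/ml) for 48 h at 35°C with shaking. Read-out was XTT-menadione, 1 h, 35°C, dark, A490, cell-free blank subtracted. MIC was the 50% drop in activity versus drug-free control. Tested in duplicate.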

Candida parapsilosis [2] = test: Effect on morphology in Candida parapsilosis grown as biofilm assessed as inhibition of hyphae and pseudohyphae at 128 ug/ml after 48 hrs; type: functional, organism-based
How it was run: (§2)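 Biofilms formed in RPMI 1640 wells were exposed to caspofungin for 48 h and compared with drug-free control wells. Wells were examined in the plate under an inverted light microscope at ×200 and photographed.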

Candida parapsilosis [3] = test: Antimicrobial activity against Candida parapsilosis 22019 grown as biofilm assessed as concentration producing paradoxical growth after 48 hrs by XTT reduction assay; type: functional
How it was run: (§3)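 Sabouraud-grown cells were shaken overnight (18 h, 120 rpm, 35°C) in RPMI 1640 with MOPS at pH 7.0, then washed and set at ~1 × 10^7 cells/ml. Attachment lasted 1.5 h at 37°C, and growth ran 24 h before challenge. Caspofungin was added in RPMI at 2–1,024 μg/ml (10 doublings) for 48 h at 35°C with shaking. XTT-menadione was read at 490 nm after 1 h at 35°C in the dark, with blank wells subtracted. MIC was taken as 50% reduction versus drug-free wells, and PG as >50% of control above MIC. Assays were run in duplicate.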

Candida metapsilosis [4] = test: Antimicrobial activity against Candida metapsilosis BR-A43 grown as biofilm after 48 hrs by XTT reduction assay; type: functional; conditions: Lodderomyces metapsilosis; how it was run: as §3
Candida tropicalis [5] = test: Antimicrobial activity against Candida tropicalis BR-A24 grown as planktonic cell after 48 hrs by XTT reduction assay; type: functional
How it was run: (§4)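 Planktonic broth microdilution followed CLSI M27-A2, with caspofungin dissolved in water. After 48 h, XTT-menadione was added to the wells and plates were kept 1 h at 35°C in the dark. Plates were then centrifuged and supernatant A490 was read. MIC was the lowest concentration giving a 50% decrease in metabolic activity versus drug-free control. Paradoxical growth was defined as ≥20% of control activity above the MIC.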

Candida parapsilosis [6] = test: Antimicrobial activity against Candida parapsilosis BR-A26 grown as biofilm assessed as paradoxical growth after 48 hrs by XTT reduction assay; type: functional, organism-based
How it was run: (§5)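 Clinical isolates were grown overnight (18 h, 35°C, 120 rpm) in RPMI 1640 with MOPS, pH 7.0, then washed and set to ~1 × 10^7 cells/ml. Cells attached for 1.5 h at 37°C, 75 rpm, then biofilms grew 24 h. Caspofungin was given as doubling dilutions of 2–1,024 μg/ml for 48 h at 35°C, 75 rpm. Read-out was XTT-menadione in PBS, 1 h at 35°C in the dark, A490, cell-free blank subtracted. MIC was a 50% drop in activity versus drug-free; PG was >50% of control above MIC. Run in duplicate.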

Candida orthopsilosis [7] = test: Antimicrobial activity against Candida orthopsilosis BR-A38 grown as planktonic cell after 48 hrs by XTT reduction assay; type: functional; conditions: Lodderomyces orthopsilosis; how it was run: as §4
Candida orthopsilosis [8] = test: Antimicrobial activity against Candida orthopsilosis BR-A36 grown as biofilm assessed as concentration producing paradoxical growth after 48 hrs by XTT reduction assay; type: functional; how it was run: as §3
Candida parapsilosis [9] = test: Antimicrobial activity against Candida parapsilosis 22019 grown as planktonic cell assessed as paradoxical growth after 48 hrs by XTT reduction assay; type: functional
How it was run: (§6)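 Planktonic broth microdilution followed CLSI M27-A2, with caspofungin dissolved in water. After 48 h, XTT-menadione was added to each well and plates were incubated 1 h at 35°C in the dark. Cells were pelleted by centrifugation and the supernatant was read at 490 nm. MIC was the lowest concentration giving a 50% drop in metabolic activity versus the drug-free control. PG was ≥20% of drug-free activity above the MIC.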

Candida tropicalis [10] = test: Effect on morphology in Candida tropicalis grown as planktonic cells assessed as rounding and clumping at 8 ug/ml after 48 hrs; type: functional, organism-based
How it was run: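 Clinical isolates were tested by CLSI M27-A2 broth microdilution with caspofungin dissolved in sterile water. After 48 h incubation, cells were taken from drug-containing and drug-free control wells. They were examined by light microscopy at ×400 for hyphae or pseudohyphae, rounding or clumping, and enlarged globose cells.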

Candida parapsilosis [11] = test: Antimicrobial activity against Candida parapsilosis BR-A29 grown as biofilm assessed as concentration producing paradoxical growth after 48 hrs by XTT reduction assay; type: functional; how it was run: as §5
Candida tropicalis [12] = test: Antimicrobial activity against Candida tropicalis BR-A18 grown as planktonic cell after 48 hrs by XTT reduction assay; type: functional; how it was run: as §6
Candida metapsilosis [13] = test: Antimicrobial activity against Candida metapsilosis BR-A40 grown as biofilm after 48 hrs by XTT reduction assay; type: functional; conditions: Lodderomyces metapsilosis; how it was run: as §3
Candida metapsilosis [14] = test: Antimicrobial activity against Candida metapsilosis BR-A40 grown as planktonic cell after 48 hrs by XTT reduction assay; type: functional; conditions: Lodderomyces metapsilosis
How it was run: (§7)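 Planktonic cells were tested by CLSI M27-A2 broth microdilution with caspofungin in water, incubated 48 h. XTT-menadione was added to each well, plates were held 1 h at 35°C in the dark and centrifuged, and supernatant absorbance was read at 490 nm. MIC was defined as 50% decrease in metabolic activity versus drug-free control. PG was defined as ≥20% of control activity at concentrations above MIC.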

Candida tropicalis [15] = test: Antimicrobial activity against Candida tropicalis BR-A8 grown as planktonic cell after 48 hrs by XTT reduction assay; type: functional; how it was run: as §4
Candida orthopsilosis [16] = test: Antimicrobial activity against Candida orthopsilosis BR-A38 grown as planktonic cell assessed as concentration producing paradoxical growth after 48 hrs by XTT reduction assay; type: functional; how it was run: as §7
Candida metapsilosis [17] = test: Antimicrobial activity against Candida metapsilosis BR-A44 grown as biofilm after 48 hrs by XTT reduction assay; type: functional; conditions: Lodderomyces metapsilosis; how it was run: as §3
Candida parapsilosis [18] = test: Antimicrobial activity against Candida parapsilosis 22019 grown as biofilm after 48 hrs by XTT reduction assay; type: functional; conditions: Lodderomyces parapsilosis, 22019, 48 h; how it was run: as §1
Candida tropicalis [19] = test: Antimicrobial activity against Candida tropicalis BR-A20 grown as biofilm assessed as concentration producing paradoxical growth after 48 hrs by XTT reduction assay; type: functional; how it was run: as §5
Candida metapsilosis [20] = test: Antimicrobial activity against Candida metapsilosis BR-A42 grown as biofilm after 48 hrs by XTT reduction assay; type: functional; conditions: Lodderomyces metapsilosis; how it was run: as §3
Candida orthopsilosis [21] = test: Antimicrobial activity against Candida orthopsilosis BR-A33 grown as biofilm after 48 hrs by XTT reduction assay; type: functional; conditions: Lodderomyces orthopsilosis; how it was run: as §1
Candida orthopsilosis [22] = test: Effect on morphology in Candida orthopsilosis grown as planktonic cells assessed as rounding and clumping at 64 ug/ml after 48 hrs; type: functional, organism-based
How it was run: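 Cells were taken from caspofungin-containing and drug-free wells of the planktonic broth microdilution test after 48 h. They were examined by light microscopy at ×400.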

Candida parapsilosis [23] = test: Antimicrobial activity against Candida parapsilosis BR-A31 grown as biofilm assessed as concentration producing paradoxical growth after 48 hrs by XTT reduction assay; type: functional; how it was run: as §5
Candida metapsilosis [24] = test: Antimicrobial activity against Candida metapsilosis BR-A43 grown as planktonic cell assessed as paradoxical growth after 48 hrs by XTT reduction assay; type: functional, organism-based; how it was run: as §7
Candida parapsilosis [25] = test: Effect on morphology in Candida parapsilosis grown as biofilm assessed as rounding and clumping at 128 ug/ml after 48 hrs; type: functional, organism-based; how it was run: as §2

## CC[C@H](C)C[C@H](C)CCCCCCCCC(=O)N[C@H]1C[C@@H](O)[C@@H](NCCN)NC(=O)[C@@H]2[C@@H](O)CCN2C(=O)[C@H]([C@H](O)CCN)NC(=O)[C@H]([C@H](O)[C@@H](O)c2ccc(O)cc2)NC(=O)[C@@H]2C[C@@H](O)CN2C(=O)[C@H]([C@@H](C)O)NC1=O [CASPOFUNGIN]
Candida orthopsilosis [1]
  MIC: 2 µg/mL (≈ 1.83 µM)
Candida parapsilosis [2]
  Activity: Active
Candida parapsilosis [3]
  Activity: 16 µg/mL
Candida metapsilosis [4]
  MIC: 2 µg/mL (≈ 1.83 µM)
Candida tropicalis [5]
  MIC: 1 µg/mL (≈ 0.915 µM)
Candida parapsilosis [6]
  Activity: Active
Candida orthopsilosis [7]
  MIC: 2 µg/mL (≈ 1.83 µM)
Candida orthopsilosis [8]
  Activity: 16 µg/mL
Candida parapsilosis [9]
  Activity: 8 µg/mL
Candida tropicalis [10]
  Activity: Active
Candida parapsilosis [11]
  Activity: 16 µg/mL
Candida tropicalis [12]
  MIC: 0.5 µg/mL (≈ 0.457 µM)
Candida metapsilosis [13]
  MIC: 2 µg/mL (≈ 1.83 µM)
Candida metapsilosis [14]
  MIC: 1 µg/mL (≈ 0.915 µM)
Candida tropicalis [15]
  MIC: 1 µg/mL (≈ 0.915 µM)
Candida orthopsilosis [16]
  Activity: 16 µg/mL
Candida metapsilosis [17]
  MIC: 2 µg/mL (≈ 1.83 µM)
Candida parapsilosis [18]
  MIC: 2 µg/mL (≈ 1.83 µM)
Candida tropicalis [19]
  Activity: 8 µg/mL
Candida metapsilosis [20]
  MIC: 2 µg/mL (≈ 1.83 µM)
Candida orthopsilosis [21]
  MIC: 2 µg/mL (≈ 1.83 µM)
Candida orthopsilosis [22]
  Activity: Active
Candida parapsilosis [23]
  Activity: 32 µg/mL
Candida metapsilosis [24]
  Activity: inactive
Candida parapsilosis [25]
  Activity: Active
